Reference: ChEMBL document CHEMBL1143064, “Novel 9a-carbamoyl- and 9a-thiocarbamoyl-3-decladinosyl-6-hydroxy and 6-methoxy derivatives of 15-membered macrolides” (Bioorg Med Chem, 2007)
≈ marks a conversion by molar mass, not a printed value.

Legend:
Staphylococcus aureus [1] = experiment: Antibacterial activity against Staphylococcus aureus-M after 24 hrs by microdilution method; assay type: functional
In short: (§1)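 Broth microdilution in Mueller–Hinton medium run on an automated liquid handler. Compounds dissolved in DMF (5 mg/ml stock) and tested in medium from 64 to 0.125 µg/ml. Plates incubated 24 h at 37 °C, then growth read as absorbance at 600 nm. MIC taken as the concentration giving 90% growth inhibition.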

Staphylococcus aureus [2] = experiment: Antibacterial activity against Staphylococcus aureus-cMLS after 24 hrs by microdilution method; assay type: functional; in short: as §1
Streptococcus pneumoniae [3] = experiment: Antibacterial activity against Streptococcus pneumoniae after 24 hrs by microdilution method; assay type: functional; in short: as §1
Streptococcus pneumoniae [4] = experiment: Antibacterial activity against Streptococcus pneumoniae-M after 24 hrs by microdilution method; assay type: functional; in short: as §1
Streptococcus pyogenes [5] = experiment: Antibacterial activity against Streptococcus pyogenes after 24 hrs by microdilution method; assay type: functional; in short: as §1
Streptococcus pyogenes [6] = experiment: Antibacterial activity against Streptococcus pyogenes-M after 24 hrs by microdilution method; assay type: functional; in short: as §1
Haemophilus influenzae = experiment: Antibacterial activity against Haemophilus influenzae after 24 hrs by microdilution method; assay type: functional; in short: as §1
Saccharomyces cerevisiae = experiment: Toxicity against Saccharomyces cerevisiae; assay type: organism-based; conditions: in vivo
In short: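 Yeast used as a surrogate for eukaryotic cell toxicity. Microdilution in Mueller–Hinton medium with compound from a DMF stock (5 mg/ml), final range 64 to 0.125 µg/ml. Incubated 24 h at 37 °C, with optical density read at 600 nm. MIC defined as the concentration inhibiting growth by 90%.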

| Structure (SMILES) | MIC (Staphylococcus aureus [1]) [µg/mL] | MIC (Staphylococcus aureus [2]) [µg/mL] | MIC (Streptococcus pneumoniae [3]) [µg/mL] | MIC (Streptococcus pneumoniae [4]) [µg/mL] | MIC (Streptococcus pyogenes [5]) [µg/mL] | MIC (Streptococcus pyogenes [6]) [µg/mL] | MIC (Haemophilus influenzae) [µg/mL] | Activity (Saccharomyces cerevisiae) |
| --- | --- | --- | --- | --- | --- | --- | --- | --- |
| CC[C@H]1OC(=O)[C@H](C)[C@@H](OC(=O)Cc2ccc([N+](=O)[O-])cc2)[C@H](C)[C@@H](O[C@@H]2O[C@H](C)C[C@H](N(C)C)[C@H]2O)[C@](C)(O)C[C@@H](C)CN(C(=O)Nc2ccc(Cl)cc2Cl)[C@H](C)[C@@H](O)[C@]1(C)O | 32 (≈ 34.5 µM) | 32 (≈ 34.5 µM) | 2 (≈ 2.16 µM) | 4 (≈ 4.31 µM) | 4 (≈ 4.31 µM) | 32 (≈ 34.5 µM) | 32 (≈ 34.5 µM) | Non-toxic |
| CC[C@H]1OC(=O)[C@H](C)[C@@H](O)[C@H](C)[C@@H](O[C@@H]2O[C@H](C)C[C@H](N(C)C)[C@H]2O)[C@](C)(O)C[C@@H](C)CN(C(=S)NCc2ccccc2)[C@H](C)[C@@H](O)[C@]1(C)O | > 64 | > 64 | > 64 | > 64 | > 64 | > 64 | > 64 | Non-toxic |
| CC[C@H]1OC(=O)[C@H](C)C(=O)[C@H](C)[C@@H](O[C@@H]2O[C@H](C)C[C@H](N(C)C)[C@H]2O)[C@](C)(OC)C[C@@H](C)CN(C(=O)NC(C)C)[C@H](C)[C@@H](O)[C@]1(C)O | > 64 | > 64 | 8 (≈ 11.9 µM) | > 64 | 16 (≈ 23.7 µM) | > 64 | > 64 | Non-toxic |
| CC[C@H]1OC(=O)/C(C)=C\[C@H](C)[C@@H](O[C@@H]2O[C@H](C)C[C@H](N(C)C)[C@H]2O)[C@](C)(OC)C[C@@H](C)CN(C(=O)NC(C)C)[C@H](C)[C@@H](O)[C@]1(C)O | > 64 | > 64 | 8 (≈ 12.2 µM) | > 64 | 16 (≈ 24.3 µM) | > 64 | > 64 | Non-toxic |
| CC[C@H]1OC(=O)[C@H](C)[C@@H](O)[C@H](C)[C@@H](O[C@@H]2O[C@H](C)C[C@H](N(C)C)[C@H]2O)[C@](C)(O)C[C@@H](C)CN(C(=O)NC(C)C)[C@H](C)[C@@H](O)[C@]1(C)O | > 64 | > 64 | > 64 | > 64 | > 64 | > 64 | > 64 | Non-toxic |
| CC[C@H]1OC(=O)[C@H](C)[C@@H](O[C@H]2C[C@@](C)(OC)[C@@H](O)[C@H](C)O2)[C@H](C)[C@@H](O[C@@H]2O[C@H](C)C[C@H](N(C)C)[C@H]2O)[C@](C)(OC)C[C@@H](C)CN[C@H](C)[C@@H](O)[C@]1(C)O | > 64 | > 64 | 0.5 (≈ 0.668 µM) | 16 (≈ 21.4 µM) | 1 (≈ 1.34 µM) | 16 (≈ 21.4 µM) | 8 (≈ 10.7 µM) | Non-toxic |
| C=CCNC(=S)N1C[C@H](C)C[C@@](C)(O)[C@H](O[C@@H]2O[C@H](C)C[C@H](N(C)C)[C@H]2O)[C@@H](C)[C@H](O)[C@@H](C)C(=O)O[C@H](CC)[C@@](C)(O)[C@H](O)[C@H]1C | > 64 | > 64 | > 64 | > 64 | > 64 | > 64 | > 64 | Non-toxic |
| CC[C@H]1OC(=O)[C@H](C)[C@@H](O)[C@H](C)[C@@H](O[C@@H]2O[C@H](C)C[C@H](N(C)C)[C@H]2O)[C@](C)(OC)C[C@@H](C)CN(C(=O)NC(C)C)[C@H](C)[C@@H](O)[C@]1(C)O | > 64 | > 64 | 32 (≈ 47.3 µM) | > 64 | > 64 | > 64 | > 64 | Non-toxic |
| CC[C@H]1OC(=O)[C@H](C)C2(O)O[C@@](C)(C[C@@H](C)CN(C(=O)NC(C)C)[C@H](C)[C@@H](O)[C@]1(C)O)[C@H](O[C@@H]1O[C@H](C)C[C@H](N(C)C)[C@H]1O)[C@H]2C | > 64 | > 64 | > 64 | > 64 | > 64 | > 64 | > 64 | Non-toxic |
| CC[C@H]1OC(=O)[C@H](C)C2(O)O[C@@](C)(C[C@@H](C)CN(C(=O)Nc3ccc(Cl)cc3Cl)[C@H](C)[C@@H](O)[C@]1(C)O)[C@H](O[C@@H]1O[C@H](C)C[C@H](N(C)C)[C@H]1O)[C@H]2C | > 64 | > 64 | > 64 | > 64 | > 64 | > 64 | > 64 | Non-toxic |
| CC[C@H]1OC(=O)[C@H](C)C(=O)[C@H](C)[C@@H](O[C@@H]2O[C@H](C)C[C@H](N(C)C)[C@H]2O)[C@](C)(OC)C[C@@H](C)CN(C(=O)Nc2ccc(Cl)cc2Cl)[C@H](C)[C@@H](O)[C@]1(C)O | > 64 | > 64 | 8 (≈ 10.3 µM) | 8 (≈ 10.3 µM) | 16 (≈ 20.6 µM) | > 64 | > 64 | Non-toxic |
| CC[C@H]1OC(=O)/C(C)=C\[C@H](C)[C@@H](O[C@@H]2O[C@H](C)C[C@H](N(C)C)[C@H]2O)[C@](C)(OC)C[C@@H](C)CN(C(=O)Nc2ccc(Cl)cc2Cl)[C@H](C)[C@@H](O)[C@]1(C)O | > 64 | > 64 | 8 (≈ 10.5 µM) | 16 (≈ 21 µM) | 32 (≈ 42.1 µM) | > 64 | > 64 | Non-toxic |
| CC[C@H]1OC(=O)[C@H](C)C2O[C@@](C)(C[C@@H](C)CN(C(=O)NC(C)C)[C@H](C)[C@@H](O)[C@]1(C)O)[C@H](O[C@@H]1O[C@H](C)C[C@H](N(C)C)[C@H]1O)[C@H]2C | > 64 | > 64 | > 64 | > 64 | > 64 | > 64 | > 64 | Non-toxic |
| CC[C@H]1OC(=O)[C@H](C)[C@@H](O)[C@H](C)[C@@H](O[C@@H]2O[C@H](C)C[C@H](N(C)C)[C@H]2O)[C@](C)(O)C[C@@H](C)CN(C(=O)Nc2ccc(Cl)cc2Cl)[C@H](C)[C@@H](O)[C@]1(C)O | > 64 | > 64 | > 64 | > 64 | > 64 | > 64 | > 64 | Non-toxic |
| CC[C@H]1OC(=O)[C@H](C)[C@@H](O)[C@H](C)[C@@H](O[C@@H]2O[C@H](C)C[C@H](N(C)C)[C@H]2O)[C@](C)(OC)C[C@@H](C)CN(C(=O)Nc2ccc(Cl)cc2Cl)[C@H](C)[C@@H](O)[C@]1(C)O | > 64 | > 64 | > 64 | > 64 | > 64 | > 64 | > 64 | Non-toxic |
| CC[C@H]1OC(=O)[C@H](C)C2O[C@@](C)(C[C@@H](C)CN(C(=O)Nc3ccc(Cl)cc3Cl)[C@H](C)[C@@H](O)[C@]1(C)O)[C@H](O[C@@H]1O[C@H](C)C[C@H](N(C)C)[C@H]1O)[C@H]2C | > 64 | > 64 | > 64 | > 64 | > 64 | > 64 | > 64 | Non-toxic |
| CC[C@H]1OC(=O)[C@H](C)[C@@H](O[C@H]2C[C@@](C)(OC)[C@@H](O)[C@H](C)O2)[C@H](C)[C@@H](O[C@@H]2O[C@H](C)C[C@H](N(C)C)[C@H]2O)[C@](C)(O)C[C@@H](C)C(=O)[C@H](C)[C@@H](O)[C@]1(C)O [ERYTHROMYCIN] | > 64 | > 64 | 0.125 (≈ 0.17 µM) | 8 (≈ 10.9 µM) | 0.125 (≈ 0.17 µM) | 8 (≈ 10.9 µM) | 4 (≈ 5.45 µM) |  |
